According to ChEMBL document CHEMBL1155472, “Versatile synthesis of new cytotoxic agents structurally related to hemiasterlins” (Bioorg Med Chem Lett, 2010):
The source made the active and inactive calls. The rule behind the calls is not given here.

Key:
[1] = Cytotoxicity against human UCI101 cells after 2 days by Alamar blue staining; format: functional, cell-based; details: UCI101, 48 h
Outline: (§1)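 UCI-101 human ovarian cancer cells and N1–S1 rat hepatoma cells were exposed to a range of concentrations for 2 days. Growth suppression was read by Alamar blue staining, with each concentration run in triplicate, and plotted against concentration.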

[2] = Cytotoxicity against rat N1S1 cells after 2 days by Alamar blue staining; format: functional, cell-based; details: N1-S1, 48 h; outline: as §1
[3] = test system: UCI101; assay: Cytotoxicity against human UCI101 cells at 1 mM after 2 days by Alamar blue staining; format: functional, cell-based; outline: as §1
[4] = test system: N1S1; assay: Cytotoxicity against rat N1S1 cells at 1 mM after 2 days by Alamar blue staining; format: functional, cell-based; outline: as §1
[5] = Inhibition of tubulin polymerization at 5 uM
Outline: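 Tubulin polymerization was run with a commercial polymerization assay kit, and polymerization curves were recorded over time. Colchicine and paclitaxel were run alongside as reference controls.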

[6] = Cell cycle arrest in human UCI101 cells assessed as accumulation at G2 phase at 10 nM after 16 hrs using ethidium bromide staining by FACS analysis; format: functional, cell-based
[7] = Cell cycle arrest in human UCI101 cells assessed as accumulation at G2 phase at 20 nM after 16 hrs using ethidium bromide staining by FACS analysis; format: functional, cell-based
[8] = Cell cycle arrest in human UCI101 cells assessed as accumulation at G2 phase at 25 nM after 16 hrs using ethidium bromide staining by FACS analysis; format: functional, cell-based

Structure (SMILES)	IC50 [1]	IC50 [2]	Activity [3]	Activity [4]	Activity [6]	Activity [7]	Activity [8]	further results
C/C(=C\[C@H](C(C)C)N(C)C(=O)[C@@H](NC(=O)C(C)NC(C)(C)c1ccc2ccccc2c1)C(C)(C)C)C(=O)O (stereo partly drawn)	200 nM	200 nM						
C/C(=C\[C@H](C(C)C)N(C)C(=O)[C@@H](NC(=O)C(C)NC1CCCCC1)C(C)(C)C)C(=O)O (mixture of isomers)			Not toxic	Not toxic				
C/C(=C\[C@H](C(C)C)N(C)C(=O)[C@@H](NC(=O)[C@@H](C)NC(C)(C)c1ccccc1)C(C)C)C(=O)O	20 nM				4.7%	11%	12%	inhibition [5]: Active
CC(NC(C)(C)c1ccccc1)C(=O)N[C@H](C(=O)N(C)c1cccc(C(=O)O)c1)C(C)C (stereo partly drawn)			Not toxic	Not toxic				
C/C(=C\[C@H](C(C)C)N(C)C(=O)[C@@H](NC(=O)[C@@H](C)NC(C)(C)c1ccccc1)C(C)(C)C)C(=O)O		20 nM			Active	Active	Active	Activity [5]: Active
C/C(=C\[C@H](C(C)C)N(C)C(=O)[C@@H](NC(=O)[C@H](C)NC(C)(C)c1ccccc1)C(C)(C)C)C(=O)O	200 nM	200 nM						
